Data: ChEMBL document CHEMBL1156469 (2007)
Calls of active or inactive are those of the source. The rule behind the calls is not given here.

Tests used:
Osteoblast [1] = experiment: Reversal of increase in ER.DNA complex in rat primary osteoblast cells at 1 uM by RT-PCR in presence of PP2; format: functional, cell-based
MC3T3-E1 [2] = experiment: Increase in BMP2 expression in mouse MC3T3-E1 cells expressing pBMP2delta2 mutant at 1 uM after 4 hrs by luciferase method relative to control; format: functional, cell-based
How it was run: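 MC3T3-E1 cells transfected with BMP-2 promoter–luciferase constructs (full promoter or deletions), treated with 1 μm or vehicle for 4 h; Dual-Luciferase assay; means ± S.D.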

[3] = Reversal of increase in BMP2 expression in mouse MC3T3-E1 cells expressing pBMP2/mSp1 mutant at 1 uM after 4 hrs by luciferase method; format: functional, cell-based
Osteoblast [4] = experiment: Effect on ornithine decarboxylase gene expression in rat primary osteoblast cells assessed as expression ratio of treated to untreated control by microarray analysis; format: functional
How it was run: (§1)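 Resveratrol-treated and vehicle-treated primary osteoblasts were profiled on a mouse osteogenesis-focused cDNA array (GEArray Q series) built to track gene expression during osteogenic differentiation. Each gene's signal in treated cells was expressed as a ratio to untreated control.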

[5] = molecular target: Proto-oncogene tyrosine-protein kinase Src (Mus musculus) (UniProt P05480); experiment: Increase in Src kinase phosphorylation in mouse MC3T3-E1 cells at 1 uM; format: cell-based
Chain of Proto-oncogene tyrosine-protein kinase Src (Mus musculus) (P05480 2-535 limits assumed): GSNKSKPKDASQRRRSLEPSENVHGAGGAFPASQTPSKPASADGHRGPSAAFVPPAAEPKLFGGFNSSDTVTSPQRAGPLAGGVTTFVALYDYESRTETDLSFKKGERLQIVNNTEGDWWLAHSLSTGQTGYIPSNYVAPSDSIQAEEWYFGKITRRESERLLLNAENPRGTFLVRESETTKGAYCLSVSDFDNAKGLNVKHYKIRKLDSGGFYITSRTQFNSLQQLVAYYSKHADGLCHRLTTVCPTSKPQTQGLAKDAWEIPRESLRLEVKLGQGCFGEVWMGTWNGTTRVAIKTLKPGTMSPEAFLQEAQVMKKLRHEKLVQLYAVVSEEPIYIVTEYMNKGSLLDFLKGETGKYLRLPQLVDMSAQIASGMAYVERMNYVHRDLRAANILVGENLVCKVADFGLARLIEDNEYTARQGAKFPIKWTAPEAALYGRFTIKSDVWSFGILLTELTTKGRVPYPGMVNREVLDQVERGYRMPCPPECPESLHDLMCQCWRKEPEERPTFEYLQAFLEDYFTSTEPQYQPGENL
How it was run: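 MC3T3-E1 cells, with or without DN-Src vector (3 μg) or PP2 (10 μm), treated ± 1 μm; Src phosphorylation by Western blot; three independent experiments.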

MDA-MB-231 [6] = experiment: Reversal of inhibition in anchorage-independent colony formation of human MDA-MB-231 cells transfected with FOXO3a-specific small interfering RNA by soft agar colony forming assay; format: functional, cell-based
MDA-MB-231 [7] = experiment: Enhancement of FOXO3a nuclear accumulation in human MDA-MB-231 cells transfected with dominant negative Akt mutant; format: functional, cell-based
How it was run: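 MDA-MB-231 cells transfected with vector, constitutively active Akt or dominant negative Akt, treated ± compound; analyzed by Western blotting and BMP-2 promoter luciferase activity.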

Osteoblast [8] = experiment: Effect on procollagen 4 alpha 1 gene expression in rat primary osteoblast cells assessed as expression ratio of treated to untreated control by microarray analysis; format: functional; how it was run: as §1
[9] = Reversal of induction in nuclear translocation of ERalpha in mouse MC3T3-E1 cells transfected with dominant-negative mutant Src expression vector at 1 uM; format: functional, cell-based
How it was run: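 Src phosphorylation, ERα nuclear translocation and BMP-2 protein analysed by Western blot with ECL detection. Three independent experiments.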

[10] = Reversal of increase in pBMP2 expression in mouse MC3T3-E1 cells transfected with dominant-negative mutant Src expression vector at 1 uM by luciferase method; format: functional, cell-based
How it was run: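 BMP-2 promoter activity measured by dual-luciferase assay and expressed relative to the untreated vector control.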

[11] = molecular target: T1, Alkaline phosphatase (Mus musculus) (UniProt Q9EQ79); experiment: Increase in ALP activity in mouse MC3T3-E1 cells at 0.1 to 10 uM after 7 days; format: cell-based
T1 sequence (whole entry): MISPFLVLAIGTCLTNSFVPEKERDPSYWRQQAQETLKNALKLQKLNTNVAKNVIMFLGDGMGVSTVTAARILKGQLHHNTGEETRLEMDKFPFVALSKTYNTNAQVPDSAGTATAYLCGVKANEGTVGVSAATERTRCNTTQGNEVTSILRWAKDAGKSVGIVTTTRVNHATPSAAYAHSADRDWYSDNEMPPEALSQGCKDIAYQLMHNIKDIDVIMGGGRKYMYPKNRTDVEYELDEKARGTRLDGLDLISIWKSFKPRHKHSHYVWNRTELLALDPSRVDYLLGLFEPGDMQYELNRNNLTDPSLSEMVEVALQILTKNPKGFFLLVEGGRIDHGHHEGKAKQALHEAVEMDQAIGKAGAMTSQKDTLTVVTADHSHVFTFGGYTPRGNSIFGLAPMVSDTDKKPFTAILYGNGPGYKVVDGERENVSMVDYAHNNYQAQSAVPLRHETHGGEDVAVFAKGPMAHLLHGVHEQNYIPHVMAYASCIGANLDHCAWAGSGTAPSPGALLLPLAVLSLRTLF

[12] = molecular target: Alkaline phosphatase (Rattus norvegicus) (UniProt Q9JKS8); experiment: Increase in ALP activity in rat primary osteoblast cells at 0.1 to 10 uM after 7 days; format: cell-based
Chain of Alkaline phosphatase (Rattus norvegicus) (Q9JKS8 as listed by the source): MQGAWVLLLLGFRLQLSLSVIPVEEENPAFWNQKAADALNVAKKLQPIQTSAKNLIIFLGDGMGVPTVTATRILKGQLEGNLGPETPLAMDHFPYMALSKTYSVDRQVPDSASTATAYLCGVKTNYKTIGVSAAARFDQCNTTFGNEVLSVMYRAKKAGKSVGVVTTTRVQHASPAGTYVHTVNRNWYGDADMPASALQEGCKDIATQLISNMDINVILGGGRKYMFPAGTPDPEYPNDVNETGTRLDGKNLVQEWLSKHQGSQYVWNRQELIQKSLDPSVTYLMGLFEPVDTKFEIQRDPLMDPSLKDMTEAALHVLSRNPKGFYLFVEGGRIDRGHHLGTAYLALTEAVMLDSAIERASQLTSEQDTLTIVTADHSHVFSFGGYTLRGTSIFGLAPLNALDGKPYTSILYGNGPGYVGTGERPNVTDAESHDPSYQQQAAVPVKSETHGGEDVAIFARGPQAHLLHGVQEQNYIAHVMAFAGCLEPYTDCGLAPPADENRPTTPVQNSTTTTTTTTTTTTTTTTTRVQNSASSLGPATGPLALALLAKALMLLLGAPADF

MG-63 = experiment: Increase in osteocalcin levels in human MG63 cells at 1 uM after 72 hrs by ELISA; format: functional, cell-based
How it was run: (§2)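 Cells treated with 1 μm for 72 h; osteocalcin or osteopontin in culture medium by sandwich ELISA, HRP-streptavidin/TMB, 450 nm; percent change versus untreated control.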

Osteoblast [13] = experiment: Increase in osteopontin levels in rat primary osteoblast cells at 1 uM after 72 hrs by ELISA; format: functional, cell-based; how it was run: as §2
MC3T3-E1 [14] = experiment: Inhibition of TNF-alpha-induced apoptosis in mouse MC3T3-E1 cells after 24 hrs by flow cytometry; format: functional, cell-based
How it was run: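 Cells washed in PBS, held 30 min in 0.5% Triton X-100/PBS/0.05% RNase A, then propidium iodide (50 μg/ml) added and kept on ice 15–30 min. Apoptosis is the hypodiploid fraction below the G0/G1 peak, by flow cytometry. Run in triplicate and repeated on three occasions.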

Osteoblast [15] = experiment: Effect on fibroblast growth factor receptor 3 gene expression in rat primary osteoblast cells assessed as expression ratio of treated to untreated control by microarray analysis; format: functional
Osteoblast [16] = experiment: Effect on fibronectin 1 gene expression in rat primary osteoblast cells assessed as expression ratio of treated to untreated control by microarray analysis; format: functional
Osteoblast [17] = experiment: Effect on histone H1 gene expression in rat primary osteoblast cells assessed as expression ratio of treated to untreated control by microarray analysis; format: functional; how it was run: as §1
Osteoblast [18] = experiment: Effect on integrin alpha 2 gene expression in rat primary osteoblast cells assessed as expression ratio of treated to untreated control by microarray analysis; format: functional; how it was run: as §1
Osteoblast [19] = experiment: Effect on procollagen 9 alpha 1 gene expression in rat primary osteoblast cells assessed as expression ratio of treated to untreated control by microarray analysis; format: functional; how it was run: as §1
Osteoblast [20] = experiment: Effect on MAD homolog 1 gene expression in rat primary osteoblast cells assessed as expression ratio of treated to untreated control by microarray analysis; format: functional
Osteoblast [21] = experiment: Effect on MAD homolog 6 gene expression in rat primary osteoblast cells assessed as expression ratio of treated to untreated control by microarray analysis; format: functional
Osteoblast [22] = experiment: Effect on matrix metalloprotease 13 gene expression in rat primary osteoblast cells assessed as expression ratio of treated to untreated control by microarray analysis; format: functional; how it was run: as §1
Osteoblast [23] = experiment: Effect on matrix metalloprotease 9 gene expression in rat primary osteoblast cells assessed as expression ratio of treated to untreated control by microarray analysis; format: functional; how it was run: as §1
Osteoblast [24] = experiment: Effect on serine proteinase inhibitor clade H1 gene expression in rat primary osteoblast cells assessed as expression ratio of treated to untreated control by microarray analysis; format: functional; how it was run: as §1
Osteoblast [25] = experiment: Effect on procollagen 1 alpha 2 gene expression in rat primary osteoblast cells assessed as expression ratio of treated to untreated control by microarray analysis; format: functional; how it was run: as §1
[26] = Effect on colony stimulating factor 2 gene expression in rat primary osteoblast cells assessed as expression ratio of treated to untreated control by microarray analysis; format: functional

Oc1ccc(/C=C/c2cc(O)cc(O)c2)cc1 [RESVERATROL]
Activity (Osteoblast [1]): Active
Activity (MC3T3-E1 [2]): inactive
Activity [3]: inactive
Ratio (Osteoblast [4]): 2.79
Activity [5]: Active
Activity (MDA-MB-231 [6]): Active
Activity (MDA-MB-231 [7]): Active
Ratio (Osteoblast [8]): 8.15
Activity [9]: Active
Activity [10]: Active
Activity [11]: Active
Activity [12]: Active
Activity (MG-63): Active
Activity (Osteoblast [13]): Active
Activity (MC3T3-E1 [14]): Active
Ratio (Osteoblast [15]): 0.9
Ratio (Osteoblast [16]): 8.76
Ratio (Osteoblast [17]): 0.44
Ratio (Osteoblast [18]): 2.24
Ratio (Osteoblast [19]): 3.99
Ratio (Osteoblast [20]): 3.24
Ratio (Osteoblast [21]): 0.38
Ratio (Osteoblast [22]): 0.64
Ratio (Osteoblast [23]): 0.43
Ratio (Osteoblast [24]): 2.82
Ratio (Osteoblast [25]): 8.24
Ratio [26]: 0.35
